Only some compounds are listed: those with a hit (about 1.9% of all), similar ones and a draw of the others.
SR-BI DiI inh – mouse SR-BI HDL lipid transfer inhibition. Q61009. ldlA[mSR-BI] CHO cells, DiI-HDL uptake fluorescence, 3 h. inhibition, % at 12.5 µM. 0.96% of 320,000 active. AID 488896;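 active = mean replicate inhibition of at least 70% and a set share of replicates each scoring 70 or more; inconclusive = meets just one of the two criteria; inactive = fails both criteria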
Target sequence (Q61009 whole entry, looked up): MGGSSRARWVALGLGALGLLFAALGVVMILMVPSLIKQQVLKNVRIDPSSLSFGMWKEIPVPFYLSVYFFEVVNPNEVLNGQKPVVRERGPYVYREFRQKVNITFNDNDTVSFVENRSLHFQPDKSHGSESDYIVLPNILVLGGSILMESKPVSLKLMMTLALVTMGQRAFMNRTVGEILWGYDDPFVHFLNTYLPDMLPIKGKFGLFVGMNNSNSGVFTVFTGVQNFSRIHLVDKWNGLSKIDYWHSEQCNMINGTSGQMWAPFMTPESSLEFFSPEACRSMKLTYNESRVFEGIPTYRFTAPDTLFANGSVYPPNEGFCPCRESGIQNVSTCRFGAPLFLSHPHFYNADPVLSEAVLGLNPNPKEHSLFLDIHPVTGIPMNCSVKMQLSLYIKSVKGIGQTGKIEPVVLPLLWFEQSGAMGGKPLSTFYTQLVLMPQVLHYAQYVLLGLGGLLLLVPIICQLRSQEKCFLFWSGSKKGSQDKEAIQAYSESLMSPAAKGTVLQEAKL
Rin1 Abl inh – human Rin1-Abl interaction inhibition; P00519+Q13671; TR-FRET Rin1/Abl binding, biochemical; inhibition, % at 7.35 µM; 0.4% of 360,000 active; in the data active = inhibition above about 5%, passing the limit was not always enough
SR-BI uptake up – SR-BI HDL lipid transfer activation; CHO ldlA[mSR-BI] cells, DiI-HDL uptake fluorescence, 3 h; 100 = double the neutral-control signal; activation, % at 12.5 µM; 0.096% of 320,000 active; AID 504775;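 active = mean replicate activation of at least 60% and every replicate at or above 60%; inconclusive = mean or all-replicate condition met, but not both; inactive = mean below 60% and not all replicates reaching 60%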
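Assay system: CHO ldlA[mSR-BI] cells, LDL receptor-null, SR-BI overexpressing; medium: Ham's F12 with 0.5% BSA, HEPES 25 mM, pH 7.4; also added: DiI-HDL 10 µg/mL; timing: 3 h uptake period with compound, 37 °C; signal: DiI fluorescence, bottom read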
GRK2 aptamer HTS – inhibitors of human GRK2 displacing RNA aptamer; P25098; inhibition of aptamer binding, % at 10 µM; bead flow cytometry, FAM-aptamer displacement from GRK2; 0.59% of 330,000 active;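 active = inhibition of aptamer binding above 40%, roughly 3 SD of noise, on plates passing a quality check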;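 note: median bead fluorescence of bound FAM aptamer so fluorescent compounds give negative values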
Numbers stand for hits; . = inactive; ? = inconclusive; / = no result shown.

SMILES | SR-BI DiI inh | Rin1 Abl inh | SR-BI uptake up | GRK2 aptamer HTS
Cc1c(C(=O)Nc2ccccc2)sc2nc(-c3ccccc3)cn12 | 77 | . | . | .
CCOC(=O)C1(CCCc2ccccc2)CCN(Cc2nccn2CC)CC1 | . | . | . | .
Cc1noc(NS(=O)(=O)c2ccc(NC(=O)c3cccc(S(=O)(=O)Nc4ccccc4F)c3)cc2)c1C | . | . | . | .
Cc1cc(=O)oc2c3c(cc(OCC(=O)NCc4ccccc4)c12)OC(C)(C)CC3 | 80 | . | . | .
CC(C)CC(=O)Nc1ccc(S(=O)(=O)Nc2nccs2)cc1 | . | . | 65 | .
COc1cc(/C=N/NC(=O)c2cnn3c(C)cc(-c4ccccc4)nc23)ccc1O | 77 | . | . | .
Cc1nc2ccc(C(=O)Nc3ccc4c(c3)OCC(=O)N4)cn2c1N(C)C(=O)CCc1ccccc1 | / | . | / | /
CCOc1ccc(/C=N/NC(=O)Cc2csc(Nc3cccc(C(F)(F)F)c3)n2)cc1 | 76.8 | . | . | .
COc1cc(/C=C2/C(=O)N(c3ccc(Br)cc3)N=C2C)cc(OC)c1OC | . | 15.4 | . | /
COc1ccc(CCNC(=O)c2ccc3c(c2)N(Cc2ccccc2)CCS3)cc1OC | . | . | . | .
CC(=O)Nc1ccc2nc(NC(=O)c3ccc([N+](=O)[O-])s3)sc2c1 | / | / | / | 87
Cc1[nH]c2ccccc2c1C(=O)COC(=O)Cn1c(C(F)(F)F)nc2ccccc21 | . | . | . | .
CCOc1cc(C(c2c(C)[nH][nH]c2=O)c2c(C)[nH][nH]c2=O)ccc1O | . | . | . | .
CC(=O)Oc1ccc(-c2ccc(C(=O)Nc3cccc(S(=O)(=O)N4CCOCC4)c3)cc2)cc1 | 81 | . | . | .
COc1cc2c(cc1NC(=O)C(Cl)Cl)-c1ccc(NC(=O)C(Cl)Cl)cc1C2 | 83 | . | . | /
CN1c2ccccc2C(O)=C(C(=S)Nc2ccc(Cl)cc2)S1(=O)=O | . | . | . | 61
COc1cc(/C=N/NC(=O)c2cc(O)cc(O)c2)ccc1OC(=O)c1ccccc1 | . | . | . | 44
Cc1cc(=O)oc2c(C)c(OCC(=O)N3CCN(c4ccc(F)cc4)CC3)ccc12 | / | . | / | .
Cc1ccc(OCC(=O)N2CCN(c3nnc(-c4ccc(C)cc4)c4ccccc34)CC2)cc1 | 78 | . | . | .
CNC(=S)N/N=C/c1cn(CCOc2ccc(OC)cc2)c2ccccc12 | 78 | . | . | .
COc1ccc(NC(=O)NNC(=O)c2ccc3ccccc3c2O)cc1OC | 115 | . | . | .
CCc1ccccc1OCC(=O)Nc1ccc(N2CCCC2)cc1C | . | . | . | /
CN(C)CCOC1c2ccccc2CCc2ccc3ccccc3c21 (centres undefined) | . | . | 436 | .
COc1ccccc1OCCn1cc(/C=N/NC(N)=S)c2ccccc21 | 77 | . | . | .
O=C(O)CC(C(=O)Nc1ccc(Cl)cc1Cl)C1CCCO1 (centres undefined) | . | . | . | .
SMILES | SR-BI DiI inh | Rin1 Abl inh | SR-BI uptake up | GRK2 aptamer HTS
C/C(CC(=O)Nc1cccc(Cl)c1Cl)=N\NC(=O)c1ccccc1C | . | . | . | .
COc1ccc(CCNC(=O)c2ccc(N3CCCCS3(=O)=O)cc2)cc1OC | 79 | . | . | .
COc1ccc(-c2c(-c3cc(OC)cc(OC)c3)n(C)c3ccc(-c4ccc5cc[nH]c5c4)cc23)cc1 | 85 | . | . | .
O=C(CSc1nnc2ccccn12)NNC(=O)c1cccc(Cl)c1 | . | . | . | .
Cc1cc(N2CCCC2)ccc1NC(=O)COc1ccccc1 | 72 | . | . | /
CCOC(=O)C1(C)CCCN(C(=O)c2ccc(OC)cc2)C1 (centres undefined) | / | . | / | /
CC(=O)Nc1ccc(OC(=O)c2cc3cc(Br)cc(Br)c3oc2=O)cc1 | / | / | / | 95
CCOC(=O)C1=C(CN2CCN(C(=O)c3ccco3)CC2)NC(=O)NC1c1ccc(OC(C)C)cc1 (centres undefined) | 78 | . | . | .
CCCc1cc(C(=O)NNC(=S)NCC)c2ccccc2n1 | . | . | . | .
COc1cc(OC)cc(-c2c(-c3ccc(F)cc3)c3cc(-c4ccc5[nH]ccc5c4)ccc3n2C)c1 | 88 | . | . | .
CC[C@]12c3[nH]c4cc(-c5ccco5)ccc4c3CCN1C(=O)[C@@H](CC(=O)NCCN1CCOCC1)C[C@@H]2C(=O)N1CCN(C(=O)C2CC2)CC1 | . | . | . | .
